Data published in ChEMBL document CHEMBL5214909.

Experiments:
[1] = target: Replicase polyprotein 1ab (Severe acute respiratory syndrome coronavirus 2, UniProt P0DTD1); assay: Inhibition of SARS-CoV-2 3CLpro using FAM-SAVLQ/SG-QXL520 as substrate measured after 1 hr by fluorescence based microplate reader analysis
How it was run: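 The protease was full-length, codon-optimized SARS-CoV-2 3CLpro with an N-terminal His6 tag, expressed from pET-28a(+). It was preincubated with serial inhibitor dilutions or DMSO for 1 h at 37 °C in 20 mM HEPES pH 8, 200 mM NaCl, 0.4 mM EDTA, 60% glycerol and 6 mM DTT. Substrate was then added. Fluorescence (ex 480/em 520 nm) was read 1 h later, minus a no-protease background. IC50 came from a variable-slope fit, averaged over at least two determinations.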

[2] = test system: Huh-7; assay: Cytotoxicity against human Huh-7 cells by CytoTox 96 nonradioactive cytotoxicity assay; type: functional
How it was run: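 Confluent cells were exposed to compound at 1 to 100 μM for 72 h, and cytotoxicity was read with the CytoTox 96 nonradioactive kit. CC50 came from a variable-slope fit, averaged over at least two determinations.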

[3] = Inhibition of MERS-CoV 3CLpro; set-up: species or system Middle East respiratory syndrome-related coronavirus
[4] = test system: SARS-CoV-2; assay: Antiviral activity against SARS-CoV-2 infected in African green monkey Vero E6 cells measured after 48 to 72 hrs; type: functional, organism-based; conditions: Severe acute respiratory syndrome coronavirus 2, Vero C1008

Compound	IC50 [1]	CC50 [2]	IC50 [3]	EC50 [4]
CC(C)C[C@H](NC(=O)OCC12CC3CC(CC(C3)C1)C2)C(=O)N[C@H](C=O)C[C@H]1CCNC1=O	180 nM	> 100000 nM	55 nM	
[2H]C([2H])(OC(=O)N[C@@H](CC(C)C)C(=O)N[C@H](C=O)C[C@H]1CCNC1=O)C12CC3CC(CC(O)(C3)C1)C2	740 nM	> 100000 nM		
CC(C)C[C@H](NC(=O)OC1CC2CCC(C1)N2C(=O)OCc1ccccc1)C(=O)N[C@@H](C[C@H]1CCNC1=O)C(O)S(=O)(=O)O (stereo not given in full)	370 nM	> 100000 nM		
[2H]C([2H])(OC(=O)N[C@@H](CC(C)C)C(=O)N[C@@H](C[C@H]1CCNC1=O)C(O)S(=O)(=O)[O-])C1CC2CCCC(C2)C1.[Na+] (stereo not given in full)	290 nM	> 100000 nM		
CC(C)C[C@H](NC(=O)OCC12CC3CC(CC(O)(C3)C1)C2)C(=O)N[C@@H](C[C@H]1CCNC1=O)C(O)S(=O)(=O)O (stereo not given in full)	1030 nM	> 100000 nM		
[2H]C([2H])(OC(=O)N[C@@H](CC(C)C)C(=O)N[C@H](C=O)C[C@H]1CCNC1=O)C1CC2CCCC(C2)C1 (stereo not given in full)	290 nM	> 100000 nM		
CC(C)C[C@H](NC(=O)OCC12CC3CC(CC(C3)C1)C2)C(=O)N[C@@H](C[C@H]1CCNC1=O)C(O)S(=O)(=O)O (stereo not given in full)	150 nM	> 100000 nM	53 nM	
CC(C)C[C@H](NC(=O)OC1CC2CCC(C1)N2C(=O)OC(C)(C)C)C(=O)N[C@@H](C[C@H]1CCNC1=O)C(O)S(=O)(=O)O (stereo not given in full)	1710 nM	> 100000 nM		
CC(C)C[C@H](NC(=O)OCCC12CC3CC(CC(C3)C1)C2)C(=O)N[C@@H](C[C@H]1CCNC1=O)C(O)S(=O)(=O)O (stereo not given in full)	250 nM	> 100000 nM		
CC(C)C[C@H](NC(=O)OCC12CC3CC(CC(O)(C3)C1)C2)C(=O)N[C@H](C=O)C[C@H]1CCNC1=O	820 nM	> 100000 nM		
CC(C)C[C@H](NC(=O)OCCC12CC3CC(CC(C3)C1)C2)C(=O)N[C@H](C=O)C[C@H]1CCNC1=O	270 nM	> 100000 nM		
[2H]C([2H])(OC(=O)N[C@@H](CC(C)C)C(=O)N[C@@H](C[C@H]1CCNC1=O)C(O)S(=O)(=O)[O-])C12CC3CC(CC(C3)C1)C2.[Na+] (stereo not given in full)	270 nM	> 100000 nM		
[2H]C([2H])(OC(=O)N[C@@H](CC(C)C)C(=O)N[C@H](C=O)C[C@H]1CCNC1=O)C12CC3CC(CC(C3)C1)C2	290 nM	> 100000 nM		
[2H]C([2H])(OC(=O)N[C@@H](CC(C)C)C(=O)N[C@@H](C[C@H]1CCNC1=O)C(O)S(=O)(=O)[O-])C12CC3CC(CC(O)(C3)C1)C2.[Na+] (stereo not given in full)	780 nM	> 100000 nM		
CC(C)C[C@H](NC(=O)OC1CC2CCC(C1)N2C(=O)OC(C)(C)C)C(=O)N[C@H](C=O)C[C@H]1CCNC1=O (stereo not given in full)	1900 nM	> 100000 nM		
CC(C)C[C@H](NC(=O)OCC1CC2CCCC(C2)C1)C(=O)N[C@H](C=O)C[C@H]1CCNC1=O (stereo not given in full)	180 nM	> 100000 nM	52 nM	35 nM
CC(C)C[C@H](NC(=O)OC1CC2CCC(C1)N2C(=O)OCc1ccccc1)C(=O)N[C@H](C=O)C[C@H]1CCNC1=O (stereo not given in full)	390 nM	> 100000 nM		
CCCCCC12CCC(COC(=O)N[C@@H](CC(C)C)C(=O)N[C@@H](C[C@@H]3CCNC3=O)C(O)S(=O)(=O)O)(CC1)CC2 (single isomer, unassigned)		21000 nM		
CC(C)C[C@H](NC(=O)OCC1C[C@H]2CCC[C@@H](C1)C2)C(=O)N[C@@H](C[C@@H]1CCNC1=O)C(O)S(=O)(=O)O (single isomer, unassigned)		> 100000 nM	49 nM	32 nM
CC(C)C[C@H](NC(=O)OCC1CC2C=CC1C2)C(=O)N[C@H](C=O)C[C@@H]1CCNC1=O (single isomer, unassigned)		> 100000 nM		
CC(C)C[C@H](NC(=O)OCC1CC2CCC1C2)C(=O)N[C@@H](C[C@@H]1CCNC1=O)C(O)S(=O)(=O)O (single isomer, unassigned)		> 100000 nM	58 nM	
[2H]C([2H])(OC(=O)N[C@@H](CC(C)C)C(=O)N[C@@H](CC1CCNC1=O)C(O)S(=O)(=O)O)C12CCC(CCCCC)(CC1)CC2 (single isomer, unassigned)		23000 nM		
CCCCCC12CCC(COC(=O)N[C@@H](CC(C)C)C(=O)N[C@H](C=O)C[C@@H]3CCNC3=O)(CC1)CC2 (single isomer, unassigned)		21000 nM		
CC(C)C[C@H](NC(=O)OCC1CC2CCC1C2)C(=O)N[C@H](C=O)C[C@@H]1CCNC1=O (single isomer, unassigned)		> 100000 nM	63 nM	
CC(C)C[C@H](NC(=O)OCC1CC2C=CC1C2)C(=O)N[C@@H](C[C@@H]1CCNC1=O)C(O)S(=O)(=O)O (single isomer, unassigned)		> 100000 nM		
[2H]C([2H])(OC(=O)N[C@@H](CC(C)C)C(=O)N[C@H](C=O)CC1CCNC1=O)C12CCC(CCCCC)(CC1)CC2 (single isomer, unassigned)		20000 nM		
CC(C)C[C@H](NC(=O)OCC1C[C@@H]2C=CC[C@H](C1)C2)C(=O)N[C@H](C=O)C[C@@H]1CCNC1=O (single isomer, unassigned)		> 100000 nM		
[2H]C([2H])(OC(=O)N[C@@H](CC(C)C)C(=O)N[C@@H](CC1CCNC1=O)C(O)S(=O)(=O)O)C1CC2C=CCC(C2)C1 (single isomer, unassigned)		> 100000 nM		
CC(C)C[C@H](NC(=O)OCC1C[C@@H]2C=CC[C@H](C1)C2)C(=O)N[C@@H](C[C@@H]1CCNC1=O)C(O)S(=O)(=O)O (single isomer, unassigned)		> 100000 nM		
[2H]C([2H])(OC(=O)N[C@@H](CC(C)C)C(=O)N[C@H](C=O)CC1CCNC1=O)C1CC2C=CCC(C2)C1 (single isomer, unassigned)		> 100000 nM		
